Data on nine molecules can be found in ChEMBL document CHEMBL4814077, “Discovery of Surfactins as Inhibitors of MicroRNA Processing Using Cat-ELCCA” (ACS Med Chem Lett, 2021).

In general, IC50 refers to the concentration at which inhibition is half-maximal. Low readings indicate inhibition by little substance, high ones a need for much substance. Usually Kd stands for the concentration at which binding is half-saturated.

Structures are written as SMILES. Active and inactive are the calls of the source. No cut-off for these calls is given here. *1 amine or outer side, *2 acyl side, *3 side chain or, on linkers, in order; H or OH if unused. Where a SMILES comes first, the peptide text is derived from it. Bridges are numbered along the chain shown (N, C = ends). The star is where a group is joined. ξ: configuration not given here. Pentadecanoyl(3ξ-OH,15-Gua) = N=C(N)NCCCCCCCCCCCCC(O)CC(=O)*; X1 = CCC(C)CCCCCCCCC(CC(=O)[*:1])O[*:2]; X7 = CC(C)CCCCCCCCCC(CC(=O)[*:1])O[*:2]; X3 = CC(C)CCCCCCCCC(CC(=O)[*:1])O[*:2]; X5 = CCC(C)CCCCCCC(CC(=O)[*:1])O[*:2]; X2 = CCCCCCCCCCCC(CC(=O)[*:1])O[*:2]; X4 = CCCCCCCCCCC(CC(=O)[*:1])O[*:2]; X6 = CCCCCCCCCC(CC(=O)[*:1])O[*:2]

The subject of series [1] is Pre-let-7d miRNA. As to the kind of experiment: Inhibition of Dicer-mediated pre-let-7d miRNA (unknown origin) processing using […] as substrate incubated for 15 mins by cat-ELCCA assay. The series is classed as nucleic-acid assay. Put shortly:
(§1)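 Cat-ELCCA format with immobilized pre-miRNA (pre-miR-21, or pre-let-7d as a related control substrate) processed by excess Dicer. Integrity of the terminal loop is read by trans-cyclooctene/methyltetrazine click ligation of modified HRP, giving chemiluminescent signal amplification. Assay buffer contains detergent. Dose–response curves give IC50 values reported as 95% confidence intervals.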

Series [2] has as its target microRNA 21. As to the kind of experiment: Inhibition of Dicer-mediated pre-miRNA-21 (unknown origin) processing using […] as substrate incubated for 15 mins by cat-ELCCA assay. The series is classed as nucleic-acid assay. The procedure, abridged: as §1
The target of series [3] is microRNA 21. As to the kind of experiment: Binding affinity to pre-miRNA-21 (unknown origin) by SPR assay. The series is classed as nucleic-acid assay.
In series [4] the target is Pre-let-7d miRNA. As to the kind of experiment: Binding affinity to pre-let-7d miRNA (unknown origin) by SPR assay. The series is classed as nucleic-acid assay. (In general: Surface plasmon resonance follows binding to a sensor surface in real time, without labels.)
A further series relates to HeLa. As to the kind of experiment: Cytotoxicity against human HeLa cells assessed as reduction in cell viability at 100 uM incubated for 48 hrs by CellTiter Glo assay. The series is classed as cell-based. (ATP-based viability assays read luminescence as a measure of living cells.)
In series [5] the test system is Pre-let-7d miRNA. As to the kind of experiment: Inhibition of pre-let-7d miRNA maturation in human HeLa cells transfected with firefly luciferase reporter gene assessed as reduction in luciferase gene expression at 100 uM incubated for 48 hrs by pmiRGlo-dual luciferase reporter assay. The series is classed as cell-based. Put shortly:
(§2)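 HeLa cells transiently transfected with pmiRGLO dual-luciferase reporters carrying miRNA target sites (miR-21 or let-7d) in the firefly luciferase 3′ UTR. Cells treated at 100 μM; luminescence read after 48 h. miR-21 mismatch reporter and empty-vector controls were included. Significance given as p values.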

In series [6] the test system is microRNA 21. In words: Inhibition of pre-miRNA-21 (unknown origin) assessed as reduction in miRNA/Dicer interaction at 10 to 120 uM incubated for 40 mins by EMSA assay. The series is classed as nucleic-acid assay. To be noted: dose 10-120 µM. (In general: In EMSA bound probe runs differently from free probe, usually more slowly.)
The test system of series [7] is microRNA 21. In words: Inhibition of pre-miRNA-21 maturation in human HeLa cells transfected with firefly luciferase reporter gene assessed as reduction in luciferase gene expression at 100 uM incubated for 48 hrs by pmiRGlo-dual luciferase reporter assay. The series is classed as cell-based. The procedure, abridged: as §2

Regarding `CCCCCCCCCC1CC(=O)N[C@@H](CCC(=O)O)C(=O)N[C@@H](CC(C)C)C(=O)N[C@@H](CC(C)C)C(=O)N[C@@H](C(C)C)C(=O)N[C@@H](CC(=O)O)C(=O)N[C@@H](CC(C)C)C(=O)N[C@@H](CC(C)C)C(=O)O1` (stereo partly drawn) (ELLVDLL; linker N-C via X6), the IC50 in the series on Pre-let-7d miRNA [1] and against microRNA 21 [2] was more than 200 µM in each case.

With `CC(C)CCCCCCCCC1CC(=O)N[C@@H](CCC(=O)O)C(=O)N[C@@H](CC(C)C)C(=O)N[C@@H](CC(C)C)C(=O)N[C@@H](C(C)C)C(=O)N[C@@H](CC(=O)O)C(=O)N[C@@H](CC(C)C)C(=O)N[C@@H](CC(C)C)C(=O)O1` (stereo partly drawn) (ELLVDLL; linker N-C via X3), the Kd amounted to 0.43 µM at microRNA 21 [3] and 2.5 µM at Pre-let-7d miRNA [4]. The results for the IC50 with Pre-let-7d miRNA [1] and against microRNA 21 [2] were 70 µM and 52 µM, respectively. Besides, the inhibition entry with Pre-let-7d miRNA [1] and with microRNA 21 [2] was “Dose-Dependent Effect” in each case.

For the molecule `CCC(C)CCCCCCCCC1CC(=O)N[C@@H](CCC(=O)O)C(=O)N[C@@H](CC(C)C)C(=O)N[C@@H](CC(C)C)C(=O)N[C@@H](C(C)C)C(=O)N[C@@H](CC(=O)O)C(=O)N[C@@H](CC(C)C)C(=O)N[C@@H](CC(C)C)C(=O)O1` (stereo partly drawn) (ELLVDLL; linker N-C via X1), the Kd at microRNA 21 [3] came out at 0.78 µM; at Pre-let-7d miRNA [4], 1.2 µM. For the same molecule, in the series on HeLa, the Activity entry is “Toxic”. The inhibition result in the series on Pre-let-7d miRNA [5] and with microRNA 21 [6] was “inactive” throughout. Moreover, the IC50 with Pre-let-7d miRNA [1] came to 54 µM; on microRNA 21 [2] it was 38 µM. The inhibition result in the series on Pre-let-7d miRNA [1] and with microRNA 21 [2] was “Dose-Dependent Effect” throughout. Besides, the inhibition entry in the series with microRNA 21 [7] was “Active”.

Regarding `CCCCCCCCCCC1CC(=O)N[C@@H](CCC(=O)O)C(=O)N[C@@H](CC(C)C)C(=O)N[C@@H](CC(C)C)C(=O)N[C@@H](C(C)C)C(=O)N[C@@H](CC(=O)O)C(=O)N[C@@H](CC(C)C)C(=O)N[C@@H](CC(C)C)C(=O)O1` (stereo partly drawn) (ELLVDLL; linker N-C via X4), the results for the Kd at microRNA 21 [3] and on Pre-let-7d miRNA [4] were 0.38 µM and 0.3 µM, respectively. The half-maximal inhibitory concentration (IC50) is 97 µM with Pre-let-7d miRNA [1] and 71 µM on microRNA 21 [2]. In addition, the inhibition entry with Pre-let-7d miRNA [1] and in the series on microRNA 21 [2] was “Dose-Dependent Effect” throughout.

For the molecule `CC1NC(=O)C(CCC(N)=O)NC(=O)C(C(C)O)NC(=O)C(C(C)C)NC(=O)C(C(C)C)NC(=O)C(NC(=O)CC(O)CCCCCCCCCCCCNC(=N)N)C(C)OC1=O` (stereo not drawn) ({Pentadecanoyl(3ξ-OH,15-Gua)}-TVVTQA; ester 1-C; configuration not given here), the inhibition result in the series on Pre-let-7d miRNA [1] and in the series on microRNA 21 [2] was “inactive” throughout.

As for `CCCCCCCCCCCC1CC(=O)N[C@@H](CCC(=O)O)C(=O)N[C@@H](CC(C)C)C(=O)N[C@@H](CC(C)C)C(=O)N[C@@H](C(C)C)C(=O)N[C@@H](CC(=O)O)C(=O)N[C@@H](CC(C)C)C(=O)N[C@@H](CC(C)C)C(=O)O1` (stereo partly drawn) (ELLVDLL; linker N-C via X2), the figures for the Kd on microRNA 21 [3] and on Pre-let-7d miRNA [4] were 0.73 µM and 1.4 µM, respectively. In addition, the IC50 in the series with Pre-let-7d miRNA [1] amounted to 54 µM; at microRNA 21 [2] it was 48 µM. For the same molecule, the inhibition result in the series on Pre-let-7d miRNA [1] and in the series with microRNA 21 [2] was “Dose-Dependent Effect” in each case.

Consider `CC(C)CCCCCCCCCC1CC(=O)N[C@@H](CCC(=O)O)C(=O)N[C@@H](CC(C)C)C(=O)N[C@@H](CC(C)C)C(=O)N[C@@H](C(C)C)C(=O)N[C@@H](CC(=O)O)C(=O)N[C@@H](CC(C)C)C(=O)N[C@@H](CC(C)C)C(=O)O1` (stereo partly drawn) (ELLVDLL; linker N-C via X7), for which the inhibition entry in the series on Pre-let-7d miRNA [1] and in the series on microRNA 21 [2] was “inactive” each time.

Take `CC(C)[C@@H]1NC(=O)[C@@H](C(C)C)NC(=O)[C@@H](NC(=O)CC(O)CCCCCCCCCCCCNC(=N)N)[C@@H](C)OC(=O)[C@@H](C)NC(=O)[C@@H](CC(N)=O)NC(=O)[C@@H]([C@H](C)O)NC1=O` (stereo partly drawn): the inhibition entry in the series with Pre-let-7d miRNA [1] and with microRNA 21 [2] was “inactive” in each case.

Regarding `CCC(C)CCCCCCC1CC(=O)N[C@@H](CCC(=O)O)C(=O)N[C@@H](CC(C)C)C(=O)N[C@@H](CC(C)C)C(=O)N[C@@H](C(C)C)C(=O)N[C@@H](CC(=O)O)C(=O)N[C@@H](CC(C)C)C(=O)N[C@@H](CC(C)C)C(=O)O1` (stereo partly drawn) (ELLVDLL; linker N-C via X5), the IC50 in the series with Pre-let-7d miRNA [1] and against microRNA 21 [2] was more than 200 µM throughout.
